What was measured:
A2780 [1] = test: Cytotoxicity against ovarian carcinoma A2780 tumor cell lines; type: functional, cell-based, Homo sapiens
Method in brief: (§1)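 Cisplatin-sensitive A2780 cells and the A2780/cis resistant subline were exposed continuously for graded times (24, 48 and 72 h). IC50 was determined at each exposure time. The resistant subline had been derived by gradual cisplatin treatment.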

ML-2 = test: Cytotoxicity against acute myelogenous leukemia ML-2 tumor cell lines; type: functional, cell-based, Homo sapiens
HT-29 [2] = test: Cytotoxicity against colon cancer HT-29 tumor cell lines; type: functional, cell-based, Homo sapiens
KG-1 = test: Cytotoxicity against chronic myelogenous leukemia KG-1 tumor cell lines; type: functional, cell-based, Homo sapiens
HT-29 [3] = test: Cytotoxicity against colon cancer HT29N tumor cell lines; type: functional, cell-based, Homo sapiens
A2780 [4] = test: Cytotoxicity against ovarian carcinoma A2780/cis90 tumor cell lines; type: functional, cell-based, Homo sapiens
B16 = test: Cytotoxicity against mouse melanoma B16 tumor cell lines; type: functional, cell-based
A-427 = test: Cytotoxicity against lung carcinoma A427 tumor cell lines; type: functional, cell-based, Homo sapiens
HCT-116 = test: Cytotoxicity against colon cancer HCT116 tumor cell lines; type: functional, cell-based, Homo sapiens
HBL-100 = test: Cytotoxicity against breast carcinoma HBL100 tumor cell lines; type: functional, cell-based, Homo sapiens
MCF7 = test: Cytotoxicity against breast carcinoma MCF-7 tumor cell lines; type: functional, cell-based, Homo sapiens
A2780 [5] = test: Cytotoxicity against ovarian carcinoma A2780/cis tumor cell lines; type: functional, cell-based, Homo sapiens; method in brief: as §1
COR-L23 = test: Cytotoxicity against lung carcinoma COR-L23/CTR tumor cell lines; type: functional, cell-based, Homo sapiens
K562 = test: Cytotoxicity against chronic myelogenous leukemia K562 tumor cell lines; type: functional, cell-based, Homo sapiens

With CISPLATIN the IC50 (A2780 [1]) was 4 µM, the IC50 (ML-2) was > 80 µM and the IC50 (HT-29 [2]) was 50 µM. For the same sequence, the IC50 (KG-1) was 48 µM, the IC50 (HT-29 [3]) was > 80 µM and the IC50 (A2780 [4]) was > 80 µM. The IC50 (B16) was > 80 µM, the IC50 (A-427) was 63 µM and the IC50 (HCT-116) was > 80 µM. The IC50 (HBL-100) was 63 µM, the IC50 (MCF7) was 71 µM and the IC50 (A2780 [5]) was 40 µM. The IC50 (COR-L23) was > 80 µM and the IC50 (K562) was > 80 µM.

Reference: ChEMBL document CHEMBL1148403, “Platinum(IV) complex with adamantylamine as nonleaving amine group: synthesis, characterization, and in vitro antitumor activity against a panel of cisplatin-resistant cancer cell lines” (J Med Chem, 2004)
